# Bioassay records (PubChem BioAssay)
# UHRF1 binding: UHRF1 methylated DNA binding inhibitors, primary screen, counter-screen for MBD2 inhibitor project, biochemical, TR-FRET, human UHRF1, single concentration; E3 ubiquitin-protein ligase UHRF1 (Homo sapiens), Q96T88; UHRF1 binding to methylated oligo; inhibition, % at 4.4 µM; 370,000 compounds, 0.75% hits; AID 687016, 2013; in the data active means inhibition above about 21%;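 further: UHRF1 SRA domain binding a hemimethylated CpG hairpin DNA probe; 0% = median of test compound wells and 100% = reference inhibitor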
# TDP2 absorb: human TDP2 enzyme inhibitors, primary screen, biochemical, epi absorbance, recombinant enzyme; T5PNP hydrolysis, p-nitrophenol absorbance 415 nm; inhibition, % at 12.8 µM; 370,000 compounds, 0.34% hits; Tyrosyl-DNA phosphodiesterase 2 (Homo sapiens), O95551; AID 720702, 2013;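 active means inhibition above the mean of all tested compounds plus 3 SD, set per campaign, cut at about 25% in these data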;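 further: 0% = DMSO with enzyme and 100% = buffer with substrate but no TDP2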
#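 Test system: human TDP2 enzyme; Input: 120 nM TDP2 per well; Buffer or medium: Mg2+-containing Tris-HCl buffer, pH 7.5; Reagent: 5 mM T5PNP; Dosing: 12.8 µM single point, 1% DMSO; Incubation: reaction 2 h, 37 °C; Detection: p-Nitrophenol epi absorbance; Read-out: % inhibition relative to enzyme-containing and enzyme-free wells; Replicates: single well per compound.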
# CASP6 VEID inh: human caspase-6 inhibitors, primary screen, biochemical, VEID-R110 fluorescence, single point, set 2 | inhibition, % at 12.5 µM | AID 686996, 2013 | purified caspase-6, Z-VEID-R110 cleavage fluorescence | P55212 | 350,000 compounds, 0.53% hits;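 active means mean inhibition across replicates at least about 35%, with every replicate also reaching that limit, limit read from the data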;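 further: 0% = median of neutral control wells and 100% = no fluorescence left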
# Target sequence (P55212 24-179 limits assumed): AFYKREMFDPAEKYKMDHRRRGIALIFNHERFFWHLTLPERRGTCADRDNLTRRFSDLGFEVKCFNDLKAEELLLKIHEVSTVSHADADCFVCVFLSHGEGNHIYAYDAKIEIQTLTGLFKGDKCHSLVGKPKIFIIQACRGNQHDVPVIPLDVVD
# Target sequence (P55212 194-293 limits assumed): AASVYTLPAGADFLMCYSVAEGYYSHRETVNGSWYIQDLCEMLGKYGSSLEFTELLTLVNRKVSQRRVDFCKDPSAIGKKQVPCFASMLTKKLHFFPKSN
# MBD2 DNA inh: inhibitors of MBD2 binding to methylated DNA, primary screen, biochemical, TR-FRET, DNA-binding domain, human; Methyl-CpG-binding domain protein 2 (Homo sapiens), Q9UBB5; MBD2 binding to methylated oligonucleotide; inhibition, % at 4.4 µM; 370,000 compounds, 0.31% hits; in the data active means inhibition above about 13%
# Target sequence (Q9UBB5 whole entry, looked up, the tested form may be a part): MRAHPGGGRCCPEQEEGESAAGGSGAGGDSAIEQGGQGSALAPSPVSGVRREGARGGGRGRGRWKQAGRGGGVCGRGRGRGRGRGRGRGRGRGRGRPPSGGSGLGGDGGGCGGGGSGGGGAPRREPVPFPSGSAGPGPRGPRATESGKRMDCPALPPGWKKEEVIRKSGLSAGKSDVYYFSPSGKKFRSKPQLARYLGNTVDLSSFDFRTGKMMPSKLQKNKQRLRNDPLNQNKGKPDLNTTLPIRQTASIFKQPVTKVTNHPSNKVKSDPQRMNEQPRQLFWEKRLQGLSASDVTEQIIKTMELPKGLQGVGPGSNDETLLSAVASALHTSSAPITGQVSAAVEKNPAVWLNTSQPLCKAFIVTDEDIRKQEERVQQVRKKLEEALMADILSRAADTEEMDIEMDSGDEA
# NSD2 HMT inh: NSD2 histone methyltransferase inhibitors, primary screen, biochemical, AlphaScreen, single concentration, set 2 | 310,000 compounds, 0.54% hits | NSD2 peptide methylation, 120 min | inhibition, % at 12.5 µM | AID 743445, 2014; in the data active means inhibition above about 50%
# LEDGF integ inh: blockers of LEDGF/p75-dependent integrase strand transfer – biochemical, TR-FRET, high throughput, primary screen. inhibition, % at 3.7 µM. TR-FRET IN-LEDGF/p75 DNA integration, Eu/Cy5. AID 743269, 2014. 370,000 compounds, 0.64% hits. HIV-1 integrase (with human LEDGF/p75);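 active means inhibition above the screen-wide mean plus 3 SD, cut at about 13% in these data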;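 further: signal is the Cy5 over europium emission ratio at 671 and 618 nm; 0% = plate median of compound wells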
# TDP2 confirm: human TDP2 enzyme inhibitors, retest, confirmation, biochemical, epi absorbance, recombinant enzyme; shares compounds with TDP2 absorb; absorbance read-out; inhibition, % at 12.8 µM; 1,100 compounds, 22% hits; AID 743263, 2014; in the data active means inhibition above about 25%;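 further: 0% = vehicle with enzyme and 100% = no enzyme buffer only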
# IN multimer act: HIV-1 IN multimer formation enhancers, counter-screen for LEDGF/p75 integration inhibitor project, biochemical, TR-FRET | shares compounds with LEDGF integ inh | TR-FRET HIV-1 integrase multimerization | activation, % at 7.7 µM | 2,000 compounds, 17% hits | AID 1053131, 2014; in the data active means activation above about 8.9%
# TRFRET interf: TR-FRET optical interference artefacts, confirmation, artefact control for LEDGF/p75-dependent integration inhibitor project, biochemical, HIV-1 IN multimerization. shares compounds with LEDGF integ inh. TR-FRET optical interference counterscreen. inhibition, % at 7.7 µM. 2,000 tested, under 10 active. AID 1053135, 2014;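 active means inhibition above the mean over all tested compounds plus 3 SD, which no compound reached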;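 further: 0% = integrase with antibodies and DMSO and 100% = antibodies without integrase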
# LEDGF integ conf: inhibitors of HIV-1 IN-LEDGF/p75 DNA integration, confirmation, biochemical, TR-FRET. inhibition, % at 3.7 µM. AID 1053136, 2014. shares compounds with LEDGF integ inh. TR-FRET LEDGF/p75-dependent HIV-1 integration. 2,000 compounds, 36% hits; in the data active means inhibition above about 14%
# AlphaScreen art: AlphaScreen signal interference with preloaded methylated product, dose response, artefact control for NSD2 inhibitor project, biochemical, cherry-picked samples; 1,500 compounds, 9.4% hits; AC35, µM (doses to about 10 µM), without a hit: at the top dose activity change, negative = signal loss; shares compounds with NSD2 HMT inh; AlphaScreen artifact counterscreen, preloaded methylated H4 peptide; call rule not given here
# * = called active by the depositor; x = no result given; + = active, no number; ! = not confirmed by another sample. Shown are actives, neighbours in structure and some others; about 1.8% of the full set was active somewhere.
SMILES,UHRF1 binding,TDP2 absorb,CASP6 VEID inh,MBD2 DNA inh,NSD2 HMT inh,LEDGF integ inh,TDP2 confirm,IN multimer act,TRFRET interf,LEDGF integ conf,AlphaScreen art
NC1=C(Br)C(=O)c2ncccc2C1=O,-3,62*,100*,-17,101*,29*,65*,7,-26,73*,5%
CC(=O)C(C(C)=O)C1(O)C(=O)c2ccccc2C1=O,-2,44*,8,-5,104*,-3,68*,x,x,x,1%
Cc1ccc(S(=O)(=O)Nc2ccc3c(c2)CC(=O)N([C@H](C)CO)C[C@@H](C)[C@H](CN(C)Cc2ccc4c(c2)OCO4)O3)cc1,x,x,0,x,x,x,x,x,x,x,x
CO[C@@H]1CN(C)C(=O)c2cc(NC(=O)C3CC3)ccc2OC[C@H](C)N(Cc2ccncc2)C[C@H]1C,x,x,1,x,x,x,x,x,x,x,x
COc1cc(NCCCNC(C)C)c2nccc(C)c2c1,-3,28*,88*,-9,107*,12,28*,x,x,x,-4%
COc1ccc(OC)c(C2CC(=O)C(C)C(c3cc(OC)ccc3OC)N2)c1 (stereo not drawn),-2,1,x,1,2,-2,x,x,x,x,x
O=C(C[C@@H]1CC[C@@H](NC(=O)Nc2cc(F)ccc2F)[C@H](CO)O1)NCc1ccccn1,x,x,-3,x,x,x,x,x,x,x,x
Cc1[nH][nH]c(=O)c1C(c1c(C)[nH][nH]c1=O)c1cn(Cc2ccccc2Cl)c2ccccc12,23*,55*,x,-5,115*,20*,34*,-3,9,13,-22%
CCOC(=O)C1=C(C)OC2(O)c3ccccc3C(=O)C12O (stereo not drawn),5,70*,24,2,107*,12,81*,x,x,x,1%
CC(=O)N(C)C[C@H]1Oc2cc(C#Cc3ccc(F)cc3)ccc2S(=O)(=O)N([C@@H](C)CO)C[C@H]1C,x,x,2,x,x,x,x,x,x,x,x
O=C1CC(N2CCOCC2)=NN1c1ccc([N+](=O)[O-])cc1,4,65*,15,-6,110*,3,6,x,x,x,0%
CCCCCn1c(NC(=O)c2ccco2)c(S(=O)(=O)c2ccc(C)cc2)c2nc3ccccc3nc21,14,69*,x,1,6,17*,1,17*,-61,21*,x
CC1=NN(c2ccccc2)C(=O)C1C=Nc1ccc(N(C)C)cc1 (stereo not drawn),32*,32*,4,11,9,60*,8,6,-28,9,x
O=C(NC1(O)C(=O)c2ccccc2C1=O)c1ccccc1,-1,54*,x,-7,110*,10,84*,x,x,x,3%
COc1ccc(-c2csc(N(CCCN(C)C)C(=O)c3ccccc3C)n2)cc1,0,4,-33,4,17,1,x,x,x,x,x
COC(=O)c1cc(C)nc2c1C(=O)C(=O)C=C2N1CCOCC1,12,87*,83*,5,+,38*,89*,1,-4,78*,-1%
CC1(C)Cc2ccccc2C2=NNC(=O)C2=N1,9,28*,15,-9,106*,8,34*,x,x,x,3%
CCCNC(=O)N(C)C[C@H]1Oc2cc(-c3ccc(C)cc3)ccc2S(=O)(=O)N([C@@H](C)CO)C[C@H]1C,x,x,-2,x,x,x,x,x,x,x,x
Cc1ccc(S(=O)(=O)NC2=C(N3CCN(c4ccccc4F)CC3)C(=O)c3ccccc3C2=O)cc1,0,25*!,2,-5,6,15*!,1,0,2,2,x
O=C(O)c1ccc(NC2=C/C(=N/S(=O)(=O)c3cccs3)c3ccccc3C2=O)cc1,3,60*,100*,-15,x,31*,73*,9.1*,-32,75*,x
COc1cccc(-c2cnc3c(c2)C(=O)N([C@@H](C)CO)C[C@H](C)[C@@H](CN(C)Cc2ccc(C(=O)O)cc2)O3)c1,x,x,2,x,x,x,x,x,x,x,x
O=C(/C=C/c1ccco1)Nc1cccc(C(=O)Nc2ccccc2C(=O)O)c1,37*,28*,60*,12,76*,19*,12,3,-17,13,0%
C/C=C/c1ccc([C@@H]2[C@H](CO)N(C(=O)CC)C23CN(S(=O)(=O)CC)C3)cc1,x,x,0,x,x,x,x,x,x,x,x
CC(=O)C1=C(C)OC2(O)c3ccccc3C(=O)C12O (stereo not drawn),2,57*,30,-1,90*,0,61*,x,x,x,-1%
FC(F)(F)c1nc(-c2cccnc2)ncc1-c1nnnn1-c1ccccc1,2,8,x,0,-1,-2,x,x,x,x,x
SMILES,UHRF1 binding,TDP2 absorb,CASP6 VEID inh,MBD2 DNA inh,NSD2 HMT inh,LEDGF integ inh,TDP2 confirm,IN multimer act,TRFRET interf,LEDGF integ conf,AlphaScreen art
C[C@@H]1CN([C@H](C)CO)C(=O)Cc2cc(NC(=O)Cc3ccccc3)ccc2O[C@@H]1CN(C)Cc1ccc2c(c1)OCO2,x,x,0,x,x,x,x,x,x,x,x
CCCCCC(=O)N1CC2(CC(c3cccc(NC(=O)[C@@H]4CCC(=O)N4)c3)=NO2)C[C@@H]1C(N)=O (stereo partly drawn),-3,1,7,5,x,2,x,x,x,x,x
CC(=O)N(/N=C1\Sc2ccccc2C1=O)c1ccccc1C,-8,63*,x,-8,56*,34*,63*,1,-2,44*,-10%
CN(C)c1cccc2c(S(=O)(=O)Nc3ccccn3)cccc12,-1,56*,x,0,58*,19*,21,0,-2,-2,-3%
O=C(NC1(O)C(=O)c2ccccc2C1=O)c1c(Cl)cccc1Cl,3,71*,39*,-4,111*,-3,79*,x,x,x,1%
CCCNC(=O)C[C@@H]1CC[C@H]2[C@@H](COc3ccc(NC(=O)NC(C)C)cc3C(=O)N2C)O1,x,x,-1,x,x,x,x,x,x,x,x
CS(=O)(=O)Nc1ccc2c(c1)[C@@H]1C[C@H](CC(=O)NCC3CC3)O[C@@H](CO)[C@@H]1O2,x,x,-4,x,x,x,x,x,x,x,x
